# Laboratory results: ChEMBL document CHEMBL4316604, “Discovery of Isaindigotone Derivatives as Novel Bloom's Syndrome Protein (BLM) Helicase Inhibitors That Disrupt the BLM/DNA Interactions and Regulate the Homologous Recombination Repair” (J Med Chem, 2019)
# The source made the active and inactive calls. The rule behind the calls is not given here.
# How the values were obtained:
# DNA = experiment: Binding affinity to DNA (unknown origin) up to 2 molar ratio by ITC; type: nucleic-acid assay
# Summary of the method: (§1)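 ITC at 25 °C in 2 mM MgCl2, 10 mM KH2PO4, pH 7.5: ligand (0.6 mM, syringe) titrated in 10 μL injections, 300 s apart, into BLM642-1296 wild-type or point mutant, or DNA (0.04 mM, cell). His-tagged BLM from E. coli BL21(DE3), induced with […] at 16 °C for 24 h. Heats integrated, fitted to 1:1 model for KD.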
# [1] = tested on: RecQ-like DNA helicase BLM (Homo sapiens), P54132 [E1143A]; experiment: Inhibition of His-tagged BLM E1143A mutant (unknown origin) binding to DNA assessed as effect on unbound DNA
# Sequence of RecQ-like DNA helicase BLM (Homo sapiens), P54132 [E1143A] (P54132 whole entry E1143A): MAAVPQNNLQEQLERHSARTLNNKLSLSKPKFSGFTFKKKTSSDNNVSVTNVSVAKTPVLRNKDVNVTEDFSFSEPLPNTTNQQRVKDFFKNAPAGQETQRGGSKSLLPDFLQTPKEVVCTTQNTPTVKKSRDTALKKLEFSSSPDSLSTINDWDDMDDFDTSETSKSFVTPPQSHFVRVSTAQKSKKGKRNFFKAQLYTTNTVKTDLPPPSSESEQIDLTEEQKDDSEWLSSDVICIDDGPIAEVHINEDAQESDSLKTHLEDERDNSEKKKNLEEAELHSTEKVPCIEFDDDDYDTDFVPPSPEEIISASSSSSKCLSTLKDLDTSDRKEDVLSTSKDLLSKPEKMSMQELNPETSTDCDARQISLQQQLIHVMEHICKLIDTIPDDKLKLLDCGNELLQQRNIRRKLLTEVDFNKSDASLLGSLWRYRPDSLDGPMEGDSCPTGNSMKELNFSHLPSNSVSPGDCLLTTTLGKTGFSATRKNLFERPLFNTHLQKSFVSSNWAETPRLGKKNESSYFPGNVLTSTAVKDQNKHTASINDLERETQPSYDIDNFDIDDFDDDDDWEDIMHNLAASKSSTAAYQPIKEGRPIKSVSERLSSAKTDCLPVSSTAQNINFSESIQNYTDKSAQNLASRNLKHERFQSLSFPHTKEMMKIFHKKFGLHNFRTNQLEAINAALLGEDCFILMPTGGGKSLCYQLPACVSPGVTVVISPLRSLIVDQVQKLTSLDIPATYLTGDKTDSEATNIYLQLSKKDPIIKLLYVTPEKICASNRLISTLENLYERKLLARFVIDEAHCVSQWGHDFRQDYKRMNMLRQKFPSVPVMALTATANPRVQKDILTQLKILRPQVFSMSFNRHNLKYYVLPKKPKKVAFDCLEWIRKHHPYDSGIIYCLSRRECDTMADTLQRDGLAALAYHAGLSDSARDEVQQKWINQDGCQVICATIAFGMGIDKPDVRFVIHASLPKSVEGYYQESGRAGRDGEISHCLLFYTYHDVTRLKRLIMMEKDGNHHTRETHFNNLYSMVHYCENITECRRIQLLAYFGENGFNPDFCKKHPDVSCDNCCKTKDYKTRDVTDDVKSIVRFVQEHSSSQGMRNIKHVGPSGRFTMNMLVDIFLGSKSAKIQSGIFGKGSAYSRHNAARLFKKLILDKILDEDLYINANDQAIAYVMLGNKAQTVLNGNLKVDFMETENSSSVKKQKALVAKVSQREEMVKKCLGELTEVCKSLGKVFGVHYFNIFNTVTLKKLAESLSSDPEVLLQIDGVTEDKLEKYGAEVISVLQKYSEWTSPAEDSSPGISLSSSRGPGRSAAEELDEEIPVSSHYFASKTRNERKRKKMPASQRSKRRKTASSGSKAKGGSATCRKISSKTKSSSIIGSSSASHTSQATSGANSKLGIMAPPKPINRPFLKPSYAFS
# Summary of the method: (§2)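 Biotinylated forked DNA (50 nM) immobilised on streptavidin plates overnight at 4 °C. BLM or mutant (100 nM final) premixed with serially halved ligand in 3% BSA blocking buffer, ≤1% DMSO, 1 h on ice. Applied to the blocked plate for 1 h at 37 °C. Bound BLM detected with anti-BLM and HRP secondary, TMB, A450; Hill fit.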
# [2] = tested on: RecQ-like DNA helicase BLM (Homo sapiens), P54132 [I1168A]; experiment: Inhibition of His-tagged BLM I1168A mutant (unknown origin) binding to DNA assessed as effect on unbound DNA; summary of the method: as §2
# Sequence of RecQ-like DNA helicase BLM (Homo sapiens), P54132 [I1168A] (P54132 whole entry I1168A): as the sequence (P54132 whole entry E1143A) above, with A1143E, I1168A counted along it
# [3] = tested on: RecQ-like DNA helicase BLM (Homo sapiens), P54132 [M1111A]; experiment: Inhibition of His-tagged BLM M1111A mutant (unknown origin) binding to DNA assessed as effect on unbound DNA; summary of the method: as §2
# Sequence of RecQ-like DNA helicase BLM (Homo sapiens), P54132 [M1111A] (P54132 whole entry M1111A): as the sequence (P54132 whole entry E1143A) above, with M1111A, A1143E counted along it
# [4] = tested on: RecQ-like DNA helicase BLM (Homo sapiens), P54132 [H996A]; experiment: Inhibition of His-tagged BLM H996A mutant (unknown origin) binding to DNA assessed as effect on unbound DNA; summary of the method: as §2
# Sequence of RecQ-like DNA helicase BLM (Homo sapiens), P54132 [H996A] (P54132 whole entry H996A): as the sequence (P54132 whole entry E1143A) above, with H996A, A1143E counted along it
# HCT-116 [5] = experiment: Effect on RAD51 protein expression in human HCT116 cells at 1 to 2 after 24 hrs; type: functional, cell-based
# Summary of the method: (§3)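 HCT116 cells treated with ligand (DNA-damage proteins 24 h, apoptosis proteins 48 h), lysed in RIPA at 4 °C. 40 μg protein per lane resolved by SDS-PAGE, blotted to PVDF, probed with damage and apoptosis antibody panels; β-actin loading control; chemiluminescent detection.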
# [6] = target: T1, RecQ-like DNA helicase BLM (Homo sapiens, UniProt P54132); experiment: Inhibition of BLM in human HCT116 cells assessed as induction of RAD51 recruitment to DSB sites on chromosomes at 0.5 to 1 uM after 48 hrs by ChIP assay; type: cell-based
# T1 sequence (P54132 whole entry): as the sequence (P54132 whole entry E1143A) above, with A1143E counted along it
# Summary of the method: (§4)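 HCT116 cells co-transfected with HRR(−) reporter DSB model (or chromosomal I-SceI DSBs) and I-SceI; after 24 h given 0–2 μM ligand for 24 h. Crosslinked in 1% formaldehyde, chromatin digested by micrococcal nuclease to 0.2–0.5 kb, IP with anti-BLM or anti-RAD51 (IgG control). qPCR at DSB sites, normalised to untreated; triplicate.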
# [7] = target: T1, RecQ-like DNA helicase BLM; experiment: Inhibition of BLM in human HCT116 cells assessed as induction of HRR up-regulation at 1 uM after 24 hrs by GFP-based flow cytometry relative to untreated control; type: cell-based
# Summary of the method: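 HCT116 cells (2×10^5) co-transfected with DR-GFP HRR reporter and I-SceI plasmid; 24 h later treated with 0–2 μM ligand (reference 0–50 μM); BLM siRNA knockdown where stated. GFP-positive cells counted by flow cytometry and normalised to untreated; triplicate, mean ± SD.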
# [8] = target: T1, RecQ-like DNA helicase BLM; experiment: Inhibition of His-tagged BLM (unknown origin) expressed in Escherichia coli BL21 (DE3) assessed as reduction in BLM helicase unwinding activity at 10 uM using 5'-biotin labeled forked-DNA as substrate after 1 hr by PAGE analysis
# Summary of the method: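 BLM642-1296 (His-tagged, E. coli BL21(DE3)) preincubated with ligand (1.0, 10, 50 μM; ≤1% DMSO) for 1 h at 4 °C. Reaction: 8 nM annealed 5′-biotin duplex forked DNA, 32 nM BLM, 2 mM ATP, 0.1% BSA, 1 h.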
# [9] = target: T1, RecQ-like DNA helicase BLM; experiment: Inhibition of BLM recruitment to DSB sites on chromosomes in human HCT116 cells at 0.5 to 1 uM after 48 hrs by ChIP assay; type: cell-based; summary of the method: as §4
# [10] = target: T1, RecQ-like DNA helicase BLM; experiment: Inhibition of His-tagged BLM (unknown origin) expressed in Escherichia coli BL21 (DE3) assessed as reduction in BLM helicase unwinding activity using 5'-biotin labeled forked-DNA as substrate after 1 hr by PAGE analysis
# [11] = target: T1, RecQ-like DNA helicase BLM; experiment: Inhibition of 5'-biotin labeled forked-DNA binding to BLM in human HCT116 cells assessed as increase in unbound DNA levels at 1 uM after 1 hr by Western blot-based pull down assay; type: cell-based
# Summary of the method: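 Biotinylated duplex forked DNA loaded on streptavidin magnetic beads overnight at 4 °C. HCT116 RIPA lysate incubated with beads plus ligand for 1 h at 25 °C. Bead eluate and supernatant analysed for BLM by SDS-PAGE/western blot.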
# [12] = target: T1, RecQ-like DNA helicase BLM; experiment: Inhibition of BLM recruitment to DSB sites on HRR in human HCT116 cells at 0.5 to 1 uM after 48 hrs by ChIP assay; type: cell-based; summary of the method: as §4
# [13] = target: T1, RecQ-like DNA helicase BLM; experiment: Inhibition of BLM (unknown origin) assessed as increase in RAD51-ssDNA filaments up to 5 uM after 24 hrs by ELISA based DNA exchange activity assay
# HCT-116 [14] = experiment: Induction of apoptosis in human HCT116 cells assessed as increase in cleaved caspase 3 expression at 2 uM after 48 hrs by Western blot analysis; type: functional, cell-based; summary of the method: as §3
# HCT-116 [15] = experiment: Induction of apoptosis in human HCT116 cells assessed as increase in cleaved PARP expression at 2 uM after 48 hrs by Western blot analysis; type: functional, cell-based; summary of the method: as §3
# HCT-116 [16] = experiment: Chemosensitization activity in human HCT116 cells assessed as cisplatin-induced antiproliferative activity at 1.25 uM in presence of cisplatin and BLM siRNA after 24 hrs by MTT assay (reference value: 15.4%); type: functional, cell-based
# [17] = target: T1, RecQ-like DNA helicase BLM; experiment: Binding affinity to His-tagged BLM (642 to 1296 residues) (unknown origin) expressed in Escherichia coli BL21 (DE3) by ITC assay; summary of the method: as §1
# [18] = target: RecQ-like DNA helicase BLM (Homo sapiens, UniProt P54132, Y995A); experiment: Binding affinity to His-tagged BLM Y995A mutant (unknown origin) expressed in Escherichia coli BL21 (DE3) by ITC assay; summary of the method: as §1
# Sequence of RecQ-like DNA helicase BLM (Homo sapiens, UniProt P54132, Y995A) (P54132 whole entry Y995A): as the sequence (P54132 whole entry E1143A) above, with Y995A, A1143E counted along it
# [19] = target: RecQ-like DNA helicase BLM (Homo sapiens, UniProt P54132, I1168A); experiment: Binding affinity to His-tagged BLM I1168A mutant (unknown origin) expressed in Escherichia coli BL21 (DE3) by ITC assay; summary of the method: as §1
# Sequence of RecQ-like DNA helicase BLM (Homo sapiens, UniProt P54132, I1168A) (P54132 whole entry I1168A): as the sequence (P54132 whole entry E1143A) above, with A1143E, I1168A counted along it
# HCT-116 [20] = experiment: Induction of apoptosis in human HCT116 cells assessed as up-regulation of ATM phosphorylation up to 2 uM after 24 hrs by Western blot analysis
# HCT-116 [21] = experiment: Induction of apoptosis in human HCT116 cells assessed as up-regulation of ATR phosphorylation up to 2 uM after 24 hrs by Western blot analysis
structure (smiles),measurement,setting,value
CCN(CC)CCCNc1cc2nc3n(c(=O)c2cc1F)CC/C3=C\c1ccc(C(C)C)cc1,Activity,DNA,inactive
same,inhibition,[1],inactive
same,inhibition,[2],inactive
same,inhibition,[3],inactive
same,inhibition,[4],inactive
same,Activity,HCT-116 [5],inactive
same,inhibition,[6],Active
same,fold change (FC),[7],< 3
same,inhibition,[8],Active
same,inhibition,[9],Active
same,IC50,[10],0.95 µM
same,inhibition,[11],84.3%
same,inhibition,[12],Active
same,inhibition,[13],Dose-dependent effect
same,Activity,HCT-116 [14],Active
same,Activity,HCT-116 [15],Active
same,Activity,HCT-116 [16],Active
same,Kd,[17],1.8 µM
same,Kd,[18],5 µM
same,Kd,[19],6.5 µM
same,Activity,HCT-116 [20],Active
same,Activity,HCT-116 [21],Active
